CHRM5 PAM: potentiates acetylcholine response at human M5 receptor. P08912. actives 0.3% (n = 360,000). AID 624038. activation, % at 3 µM. CHO-K1 hM5, Fluo-8 calcium, ACh EC20 PAM; 0% = ACh EC20, 100% = ACh EC100;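 active = activation above the run cutoff, the mean activation of all test compounds plus 3 SD, cut at about 18% in these data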
Target sequence (P08912 whole entry, looked up): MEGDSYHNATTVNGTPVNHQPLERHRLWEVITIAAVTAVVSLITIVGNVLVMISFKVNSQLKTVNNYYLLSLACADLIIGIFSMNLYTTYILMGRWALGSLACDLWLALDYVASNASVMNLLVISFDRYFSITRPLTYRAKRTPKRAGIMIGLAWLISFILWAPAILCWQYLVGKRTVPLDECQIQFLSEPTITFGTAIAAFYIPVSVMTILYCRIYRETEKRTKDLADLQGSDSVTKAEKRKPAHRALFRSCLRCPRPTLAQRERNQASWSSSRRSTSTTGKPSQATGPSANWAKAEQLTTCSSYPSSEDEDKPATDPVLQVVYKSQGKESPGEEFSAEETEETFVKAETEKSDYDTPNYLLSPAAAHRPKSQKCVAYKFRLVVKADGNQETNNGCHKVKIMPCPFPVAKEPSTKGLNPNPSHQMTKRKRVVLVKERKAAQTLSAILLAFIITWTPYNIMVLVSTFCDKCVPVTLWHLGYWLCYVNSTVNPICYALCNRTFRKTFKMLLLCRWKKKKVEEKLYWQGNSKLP
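system = human M5 receptor in CHO-K1 cells | reagent = EC20 acetylcholine as agonist stimulus | compound dosing = single-point, 3 µM nominal | incubation = Fluo-8 loading 80 min at 37 °C plus 30 min room temperature | detection = Fluo-8 calcium dye fluorescence, kinetic read | benchmarks = low control EC20 acetylcholine (0%), high control EC100 acetylcholine (100%)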
CHRM5 antagonist: blocks acetylcholine activation of human M5 receptor; CHO-hM5 cells, Fluo-8 calcium fluorescence, ACh EC80; AID 624040; actives 0.59% (n = 360,000); inhibition, % at 3 µM; P08912;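 active = inhibition above a per-plate cutoff, the mean of that plate's test compounds plus 3 SD, cut at about 27% in these data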;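 note: 0% = acetylcholine EC80 with DMSO and 100% = DMSO without agonist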
M5 ag: CHRM5 agonism in calcium assay; P08912; CHO-K1 hM5 cells, Fluo-8 calcium fluorescence; 0% DMSO wells, 100% maximal acetylcholine response; activation, % at 3 µM; actives 0.19% (n = 360,000); AID 624037;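 active = activation above the run's mean over test compounds plus 3 SD, cut at about 23% in these data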;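 note: signal is peak over basal fluorescence ratio across the kinetic read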
M1 ag: human M1 muscarinic receptor agonism; P11229; CHO-K1 hM1, Fluo-8 calcium fluorescence, agonist mode; 0% DMSO, 100% acetylcholine EC100; activation, % at 3 µM; actives 0.33% (n = 360,000); AID 588814;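 active = activation above the run's mean compound activation plus 3 SD, cut at about 16% in these data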;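 note: peak over basal fluorescence ratio within a 140 s kinetic read after compound addition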
CHRM1 PAM: human CHRM1 positive allosteric modulation. actives 0.088% (n = 360,000). activation, % at 3 µM. P11229. CHO-K1 hM1, Fluo-8 calcium fluorescence, ACh EC20; 0% = ACh EC20, 100% = maximal ACh; in the data active = activation above about 19%, passing the limit was not always enough
M1 antag: blocks human M1 muscarinic receptor | CHO-K1 hM1, Fluo-8 calcium fluorescence, ACh EC80 antagonist | inhibition, % at 3 µM | P11229 | actives 1.3% (n = 360,000);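 active = percent inhibition above its own plate's cutoff, namely the mean of that plate's compound wells plus 3 SD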;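 note: peak over basal fluorescence ratio during 140 s after agonist addition; 0% = ACh EC80 plus DMSO and 100% = DMSO alone without agonist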
Active calls of the source: *. Sampled rows, rich in hits. Any-hit rate of the full collection: about 2.2%.

Screening Cc1cccc(NS(=O)(=O)c2ccc(C(=O)NCC(c3ccccc3)N(C)C)cc2)c1C (stereo unspecified) returned CHRM5 PAM -5.6, CHRM5 antagonist 1.0, M5 ag 0.9, M1 ag 3.9, CHRM1 PAM -18.6 and M1 antag 26.6*.
For COC(=O)c1ccc2nc(-c3ccccc3)c(Cc3cccc(F)c3)n2c1 the results were CHRM5 PAM -24.2, CHRM5 antagonist 9.8 and M5 ag -5.9.
Screening N#CCOC(=O)c1cc(S(=O)(=O)N2CCCCC2)ccc1N1CCOCC1 returned CHRM5 PAM 8.7, CHRM5 antagonist 10.0, M5 ag 0.3, M1 ag -3.9, CHRM1 PAM 1.5 and M1 antag 3.1.
For CCn1c(N2CCN(C(=S)NCC(C)C)CC2)nc2ccccc21 the results were CHRM5 PAM -7.3, CHRM5 antagonist 7.4, M5 ag 1.5, M1 ag -7.3, CHRM1 PAM -24.3 and M1 antag 38.8*.
`COC(=O)[C@@]12CCCN1[C@H](c1ccc(-c3ccc4c(c3)OCO4)cc1)[C@H]1C(=O)N(C)C(=O)[C@H]12` gave CHRM5 PAM 6.6, CHRM5 antagonist 4.5, M5 ag -3.3, M1 ag -4.5, CHRM1 PAM 3.2 and M1 antag -9.4.
Screening Cc1ccc2c(C)c(C(=O)Nc3ccc(S(N)(=O)=O)cc3)oc2c1C returned CHRM5 PAM 27.1*, CHRM5 antagonist 0.3, M5 ag 1.5, M1 ag -4.2, CHRM1 PAM 0.3 and M1 antag 3.1.
`CCCCNC(=O)c1cc2c(=O)n3cccc(C)c3nc2n(Cc2ccncc2)c1=N` gave CHRM5 PAM 1.0, CHRM5 antagonist 0.8, M5 ag -7.0, M1 ag -6.9, CHRM1 PAM -0.7 and M1 antag -1.5.
CCOC(=O)C1CCCN(Cc2ccc(O)c(OC)c2)C1 (stereo unspecified) was read as CHRM5 PAM -1.9, CHRM5 antagonist 1.9, M5 ag 0.9, M1 ag 23.5*, CHRM1 PAM -0.3 and M1 antag 1.3.
`CCN(CC)c1ccc(C=C2SC(=S)NC2=O)cc1` gave CHRM5 PAM -37.0, CHRM5 antagonist 35.5*, M5 ag 71.6*, M1 ag 111.1*, CHRM1 PAM -35.6 and M1 antag 83.4*.
CS(=O)(=O)Nc1nnc(SCC(=O)N(c2ccccc2)c2ccccc2)s1 was read as CHRM5 PAM -1.9, CHRM5 antagonist 4.5, M5 ag -0.4, M1 ag -5.9, CHRM1 PAM -10.4 and M1 antag 6.2.
COc1cc(OC)cc(C(=O)NCC(=O)NC(C)c2ccccc2)c1 (stereo unspecified) was read as CHRM5 PAM 6.2, CHRM5 antagonist 4.5, M5 ag -4.0, M1 ag 1.4, CHRM1 PAM 5.8 and M1 antag 74.7*.
`COC(=O)c1ccc(S(=O)(=O)N2CCCN(Cc3ccccc3)CC2)n1C` gave CHRM5 PAM 0.1, CHRM5 antagonist 3.5, M5 ag -5.8, M1 ag -4.0, CHRM1 PAM 5.2 and M1 antag -13.8.
Screening CCCCN(CCCC)CCNC(=O)CN1C(=O)CSc2ccc(S(=O)(=O)N3CCOCC3)cc21 returned CHRM5 PAM -18.7, CHRM5 antagonist 17.7, M5 ag -10.0, M1 ag -5.8, CHRM1 PAM -23.6 and M1 antag 86.5*.
CCN(CC)CC(=O)NN=C(c1ccccc1)c1ccccc1 was read as CHRM5 PAM -9.5, CHRM5 antagonist 8.4, M5 ag -12.7, M1 ag -5.9, CHRM1 PAM -18.6 and M1 antag 27.3*.
Screening O=C(Nc1cccc(S(=O)(=O)N2CCCC2)c1)c1cccc(S(=O)(=O)N2CCOCC2)c1 returned CHRM5 PAM -9.2, CHRM5 antagonist 3.1, M5 ag -6.4, M1 ag -8.1, CHRM1 PAM -19.0 and M1 antag 29.2*.
Screening Cc1ccc(OCCCCNC(C)(C)C)c([N+](=O)[O-])c1 returned CHRM5 PAM -10.4, CHRM5 antagonist 27.1*, M5 ag -5.2, M1 ag -9.5, CHRM1 PAM -2.2 and M1 antag -0.8.

Screening data deposited in PubChem by The Scripps Research Institute Molecular Screening Center.
